Data taken from ChEMBL document CHEMBL4020742, “Design and optimization of purine derivatives as in vivo active PDE10A inhibitors” (Bioorg Med Chem, 2017).
Calls of active or inactive are those of the source. The rule behind the calls is not given here.

Experiments:
CYP2C19 [1] = target: T1, CYP2C19 (Homo sapiens, UniProt P33261); assay: (§1) […] of CYP2C19 in human microsomes at 10 uM using mephenytoin as substrate preincubated for 5 mins followed by NADPH addition measured 20 mins relative to control; assay type: ADME; details: human microsomes, probe mephenytoin, read-out: TDI
T1 sequence (P33261 whole entry): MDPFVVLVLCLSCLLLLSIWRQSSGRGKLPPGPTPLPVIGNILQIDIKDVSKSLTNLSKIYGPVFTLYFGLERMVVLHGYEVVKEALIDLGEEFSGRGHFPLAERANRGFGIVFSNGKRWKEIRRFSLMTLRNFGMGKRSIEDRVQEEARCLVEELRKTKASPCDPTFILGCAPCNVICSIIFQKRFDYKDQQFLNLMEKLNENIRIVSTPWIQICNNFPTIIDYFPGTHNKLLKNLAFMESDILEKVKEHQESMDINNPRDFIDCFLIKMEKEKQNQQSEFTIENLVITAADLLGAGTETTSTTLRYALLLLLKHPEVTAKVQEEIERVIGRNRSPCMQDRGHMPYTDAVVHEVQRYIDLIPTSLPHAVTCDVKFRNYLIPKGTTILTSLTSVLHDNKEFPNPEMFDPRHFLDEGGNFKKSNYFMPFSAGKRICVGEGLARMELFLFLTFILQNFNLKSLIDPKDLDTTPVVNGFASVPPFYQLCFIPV

CYP2C9 [2] = target: T2, CYP2C9 (Homo sapiens, UniProt P11712); assay: Inhibition of CYP2C9 in human microsomes at 10 uM using diclofenac as substrate preincubated for 5 mins followed by NADPH addition measured 20 mins relative to control; assay type: ADME; details: human microsomes, probe diclofenac, read-out: TDI
T2 sequence (P11712 whole entry): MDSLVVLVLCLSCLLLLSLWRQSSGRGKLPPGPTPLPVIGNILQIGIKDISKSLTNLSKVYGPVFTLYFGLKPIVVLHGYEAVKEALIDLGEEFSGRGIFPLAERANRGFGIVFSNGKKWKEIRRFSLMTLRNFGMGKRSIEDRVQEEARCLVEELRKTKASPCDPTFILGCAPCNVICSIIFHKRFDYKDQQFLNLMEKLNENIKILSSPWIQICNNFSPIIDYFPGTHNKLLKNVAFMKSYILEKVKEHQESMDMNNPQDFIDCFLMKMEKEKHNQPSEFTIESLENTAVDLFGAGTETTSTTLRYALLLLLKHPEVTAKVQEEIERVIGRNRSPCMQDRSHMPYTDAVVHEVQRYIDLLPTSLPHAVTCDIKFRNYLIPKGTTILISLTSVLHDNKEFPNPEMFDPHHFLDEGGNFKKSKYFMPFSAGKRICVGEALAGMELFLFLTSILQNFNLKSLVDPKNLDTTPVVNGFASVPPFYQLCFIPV
In short: (§2)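 Pooled human microsomes (0.2 mg/mL) in 100 mM phosphate pH 7.4 with a probe cocktail: midazolam 10 µM, dextromethorphan 10 µM, diclofenac 20 µM, phenacetin 100 µM, mephenytoin 100 µM. Test compound was 10 µM; organic solvent was under 1%. After 5 min preincubation at 37 °C, 1 mmol/L NADPH was added and the reaction ran 20 min, keeping substrate conversion below 20%. Metabolite formation was expressed relative to PBS control.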

[3] = Half life in mouse liver microsomes at 1 uM preincubated for 5 mins followed by NADPH addition measured up to 30 mins by LC-MS/MS analysis; assay type: ADME, microsome
In short: (§3)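 Liver microsomes (0.5 mg/mL) plus 1 µM compound were preincubated 5 min at 37 °C in 0.1 M phosphate buffer pH 7.4 containing EDTA and MgCl₂. NADPH started the reaction. Samples at 0, 5, 10 and 30 min were quenched with cold acetonitrile containing tinidazole internal standard and centrifuged. Parent remaining was quantified by LC/MS/MS.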

[4] = target: T3, cAMP and cAMP-inhibited cGMP 3',5'-cyclic phosphodiesterase 10A (Homo sapiens, UniProt Q9Y233); assay: (§4) Inhibition of recombinant human N-terminal GST-tagged PDE10A1 (2 to 789 residues) expressed in baculovirus infected Sf9 cells using fluorescein-labeled cAMP as substrate preincubated for 15 mins followed by substrate addition measured after 30 mins by IMAP fluorescence polarization assay
T3 sequence (Q9Y233 whole entry, the tested form may be a part): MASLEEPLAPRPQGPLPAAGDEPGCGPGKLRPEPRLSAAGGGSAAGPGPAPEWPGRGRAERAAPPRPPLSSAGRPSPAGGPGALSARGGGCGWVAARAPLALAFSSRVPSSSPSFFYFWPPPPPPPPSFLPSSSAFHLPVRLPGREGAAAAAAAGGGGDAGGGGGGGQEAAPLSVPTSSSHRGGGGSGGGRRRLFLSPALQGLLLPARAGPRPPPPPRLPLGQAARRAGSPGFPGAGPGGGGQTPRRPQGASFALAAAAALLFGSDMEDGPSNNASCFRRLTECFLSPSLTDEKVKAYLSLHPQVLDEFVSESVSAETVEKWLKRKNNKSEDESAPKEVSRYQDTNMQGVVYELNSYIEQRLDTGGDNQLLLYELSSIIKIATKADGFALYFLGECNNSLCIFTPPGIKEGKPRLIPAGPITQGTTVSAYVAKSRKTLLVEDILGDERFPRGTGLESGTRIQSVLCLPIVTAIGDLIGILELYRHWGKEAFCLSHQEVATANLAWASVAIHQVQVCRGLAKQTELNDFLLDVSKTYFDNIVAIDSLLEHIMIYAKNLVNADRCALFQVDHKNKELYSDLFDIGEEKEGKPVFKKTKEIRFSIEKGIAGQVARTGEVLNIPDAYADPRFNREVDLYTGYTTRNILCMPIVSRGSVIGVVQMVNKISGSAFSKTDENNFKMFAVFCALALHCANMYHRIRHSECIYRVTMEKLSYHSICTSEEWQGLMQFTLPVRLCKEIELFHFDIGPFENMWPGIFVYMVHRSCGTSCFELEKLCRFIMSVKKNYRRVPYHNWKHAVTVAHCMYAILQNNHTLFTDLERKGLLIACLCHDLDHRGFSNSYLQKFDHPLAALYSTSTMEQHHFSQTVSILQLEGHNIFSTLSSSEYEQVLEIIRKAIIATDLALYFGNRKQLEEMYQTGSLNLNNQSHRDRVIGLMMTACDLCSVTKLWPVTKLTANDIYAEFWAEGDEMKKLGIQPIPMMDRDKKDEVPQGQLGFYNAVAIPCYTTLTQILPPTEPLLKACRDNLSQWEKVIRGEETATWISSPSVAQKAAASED
In short: (§5)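 Recombinant PDE4A1A, PDE2A1 or PDE10A1 was incubated with compound (1% DMSO, duplicate) for 15 min at RT. Fluorescein-cAMP was then added for 30 min at RT, and the reaction was stopped with IMAP binding reagent (1 h, dark). FP was read at Ex485/Em535. Inhibition was set against no-enzyme and DMSO controls. IC50 came from a four-parameter logistic fit; values are the mean of at least two measurements.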

CYP2C19 [5] = target: T1, CYP2C19; assay: (§6) Inhibition of CYP2C19 in human microsomes at 10 uM using mephenytoin as substrate preincubated for 5 mins followed by NADPH addition measured 20 mins relative to control; assay type: ADME; details: human microsomes, probe mephenytoin, read-out: TDI; in short: as §2
Cytochrome P450 1A2 = target: T4, Cytochrome P450 1A2 (Homo sapiens, UniProt P05177); assay: Time-dependent inhibition of CYP1A2 in human microsomes at 10 uM using phenacetin as substrate preincubated for 5 mins followed by NADPH addition measured 20 mins relative to control; assay type: ADME; details: microsomes, 20 min, 10 µM
T4 sequence (P05177 whole entry): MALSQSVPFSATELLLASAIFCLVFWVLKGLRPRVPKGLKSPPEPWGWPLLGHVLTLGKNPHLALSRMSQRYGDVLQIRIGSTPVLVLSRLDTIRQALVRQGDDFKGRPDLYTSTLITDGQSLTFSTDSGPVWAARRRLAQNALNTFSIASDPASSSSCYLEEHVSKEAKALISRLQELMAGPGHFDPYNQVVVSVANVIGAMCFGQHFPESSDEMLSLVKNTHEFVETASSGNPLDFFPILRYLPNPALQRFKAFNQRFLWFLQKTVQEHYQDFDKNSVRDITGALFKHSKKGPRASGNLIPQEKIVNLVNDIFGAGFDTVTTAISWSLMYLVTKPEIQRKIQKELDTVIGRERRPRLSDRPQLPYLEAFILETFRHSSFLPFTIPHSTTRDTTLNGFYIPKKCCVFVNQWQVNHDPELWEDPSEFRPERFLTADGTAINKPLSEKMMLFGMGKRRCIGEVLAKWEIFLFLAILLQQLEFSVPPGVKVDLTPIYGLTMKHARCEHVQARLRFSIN

CYP1A2 = target: T5, CYP1A2 (Homo sapiens, UniProt P05177); assay: Inhibition of CYP1A2 in human microsomes at 10 uM using phenacetin as substrate preincubated for 5 mins followed by NADPH addition measured 20 mins relative to control; assay type: ADME; details: probe phenacetin, read-out: TDI; in short: as §2
T5 sequence (P05177 whole entry): T4 sequence (P05177 whole entry)

Cytochrome P450 3A4 = Cytochrome P450 3A4 (Homo sapiens, UniProt P08684); assay: (§7) Time-dependent inhibition of CYP3A4 in human microsomes at 10 uM using midazolam as substrate preincubated for 5 mins followed by NADPH addition measured 20 mins relative to control; assay type: ADME; details: microsomes, 20 min, 10 µM
Sequence of Cytochrome P450 3A4 (P08684 whole entry): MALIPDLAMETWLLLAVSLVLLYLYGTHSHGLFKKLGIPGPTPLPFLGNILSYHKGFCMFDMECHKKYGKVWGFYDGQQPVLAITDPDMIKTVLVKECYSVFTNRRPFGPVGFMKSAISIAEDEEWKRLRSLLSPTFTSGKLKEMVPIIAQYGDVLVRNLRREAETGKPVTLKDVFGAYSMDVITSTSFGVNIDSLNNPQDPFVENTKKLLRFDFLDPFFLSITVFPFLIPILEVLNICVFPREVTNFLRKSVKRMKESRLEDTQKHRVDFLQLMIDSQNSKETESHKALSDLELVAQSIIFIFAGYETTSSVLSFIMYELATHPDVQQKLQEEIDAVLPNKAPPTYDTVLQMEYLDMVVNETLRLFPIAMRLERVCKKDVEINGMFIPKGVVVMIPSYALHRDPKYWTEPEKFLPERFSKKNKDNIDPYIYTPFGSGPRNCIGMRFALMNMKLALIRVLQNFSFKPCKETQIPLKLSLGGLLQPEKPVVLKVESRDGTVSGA

[6] = Half life in human liver microsomes at 1 uM preincubated for 5 mins followed by NADPH addition measured up to 30 mins by LC-MS/MS analysis; assay type: ADME, microsome; in short: as §3
CYP2D6 [7] = target: T6, CYP2D6 (Homo sapiens, UniProt P10635); assay: Inhibition of CYP2D6 in human microsomes at 10 uM using dextromethorphan as substrate preincubated for 5 mins followed by NADPH addition measured 20 mins relative to control; assay type: ADME; details: human microsomes, probe dextromethorphan, read-out: TDI; in short: as §2
T6 sequence (P10635 whole entry): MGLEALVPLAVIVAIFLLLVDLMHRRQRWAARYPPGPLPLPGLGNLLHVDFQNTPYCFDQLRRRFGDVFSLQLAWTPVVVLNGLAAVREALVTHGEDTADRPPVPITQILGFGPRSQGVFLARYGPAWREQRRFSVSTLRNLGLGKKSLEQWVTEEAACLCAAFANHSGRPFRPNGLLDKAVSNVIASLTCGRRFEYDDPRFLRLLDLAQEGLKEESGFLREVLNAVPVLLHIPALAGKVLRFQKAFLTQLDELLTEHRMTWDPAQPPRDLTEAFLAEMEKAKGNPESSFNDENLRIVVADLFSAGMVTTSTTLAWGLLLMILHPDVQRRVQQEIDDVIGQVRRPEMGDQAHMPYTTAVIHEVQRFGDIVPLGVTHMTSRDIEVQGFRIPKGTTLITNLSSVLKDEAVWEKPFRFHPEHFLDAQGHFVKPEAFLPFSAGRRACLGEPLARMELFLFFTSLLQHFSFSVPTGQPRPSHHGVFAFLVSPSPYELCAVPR

CYP2C9 [8] = target: T2, CYP2C9; assay: (§8) […] of CYP2C9 in human microsomes at 10 uM using diclofenac as substrate preincubated for 5 mins followed by NADPH addition measured 20 mins relative to control; assay type: ADME; details: human microsomes, probe diclofenac, read-out: TDI
CYP3A4 [9] = target: T7, CYP3A4 (Homo sapiens, UniProt P08684); assay: Inhibition of CYP3A4 in human microsomes at 10 uM using midazolam as substrate preincubated for 5 mins followed by NADPH addition measured 20 mins relative to control; assay type: ADME; details: human microsomes, probe midazolam, read-out: TDI; in short: as §2
T7 sequence (P08684 whole entry): as the sequence (P08684 whole entry) above

[10] = target: T3, cAMP and cAMP-inhibited cGMP 3',5'-cyclic phosphodiesterase 10A; assay: as §4, with “cells at 5 uM” for “cells”, “assay relative to control” for “assay”; in short: as §5
CYP2D6 [11] = target: T6, CYP2D6; assay: (§9) […] of CYP2D6 in human microsomes at 10 uM using dextromethorphan as substrate preincubated for 5 mins followed by NADPH addition measured 20 mins relative to control; assay type: ADME; details: human microsomes, probe dextromethorphan, read-out: TDI
Rattus norvegicus [12] = assay: Antipsychotic activity in Sprague-Dawley rat assessed as inhibition of PCP-induced hyperlocomotion at 10 mg/kg, po pretreated for 30 mins followed by PCP addition measured after 5 mins for 1.5 hrs by open field test; assay type: functional, organism-based
In short: (§10)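 Male SD rats (200-250 g), acclimated at least 1 week. Drug was given p.o. in sterile saline with 0.5% Tween 80 and 0.2% CMC-sodium, 30 min before PCP 5 mg/kg i.p. Rats were placed in a 40×40×45 cm open-field arena 5 min after PCP and video-tracked for 90 min. Read-out was total distance travelled, reported as mean ± SEM.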

Cytochrome P450 2C19 [13] = target: T8, Cytochrome P450 2C19 (Homo sapiens, UniProt P33261); assay: as §1; assay type: ADME; details: microsomes, 20 min, 10 µM
T8 sequence (P33261 whole entry): as the sequence (P33261 whole entry) above

Rattus norvegicus [14] = assay: Antipsychotic activity in Sprague-Dawley rat assessed as inhibition of PCP-induced hyperlocomotion at 50 mg/kg, po pretreated for 30 mins followed by PCP addition measured after 5 mins for 1.5 hrs by open field test; assay type: functional, organism-based; in short: as §10
CYP3A4 [15] = target: T7, CYP3A4; assay: as §7; assay type: ADME; details: human microsomes, probe midazolam, read-out: TDI
Rattus norvegicus [16] = assay: Antipsychotic activity in Sprague-Dawley rat assessed as inhibition of PCP-induced prepulse inhibition deficit at 10 mg/kg, po pretreated for 30 mins followed by PCP addition measured after 5 mins to 10 mins; assay type: functional, organism-based
In short: (§11)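 Male SD rats (200-250 g) were dosed p.o. in saline with 0.5% Tween 80 and 0.2% CMC-sodium, 30 min before PCP 5 mg/kg i.p. Acoustic startle PPI was tested in startle chambers 5-10 min after PCP. Startle magnitude was the mean of pulse-alone trials. n = 11-16 per group; mean ± SEM; ANOVA with post hoc tests.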

PDE2A1 = PDE2A1 (Homo sapiens, UniProt O00408); assay: as §4, with “FLAG-tagged PDE2A1” for “GST-tagged PDE10A1”, “941” for “789”, “cells at 1 uM” for “cells”, “assay relative to control” for “assay”; details: probe fluorescein-labeled cAMP; in short: as §5
Sequence of PDE2A1 (O00408 whole entry): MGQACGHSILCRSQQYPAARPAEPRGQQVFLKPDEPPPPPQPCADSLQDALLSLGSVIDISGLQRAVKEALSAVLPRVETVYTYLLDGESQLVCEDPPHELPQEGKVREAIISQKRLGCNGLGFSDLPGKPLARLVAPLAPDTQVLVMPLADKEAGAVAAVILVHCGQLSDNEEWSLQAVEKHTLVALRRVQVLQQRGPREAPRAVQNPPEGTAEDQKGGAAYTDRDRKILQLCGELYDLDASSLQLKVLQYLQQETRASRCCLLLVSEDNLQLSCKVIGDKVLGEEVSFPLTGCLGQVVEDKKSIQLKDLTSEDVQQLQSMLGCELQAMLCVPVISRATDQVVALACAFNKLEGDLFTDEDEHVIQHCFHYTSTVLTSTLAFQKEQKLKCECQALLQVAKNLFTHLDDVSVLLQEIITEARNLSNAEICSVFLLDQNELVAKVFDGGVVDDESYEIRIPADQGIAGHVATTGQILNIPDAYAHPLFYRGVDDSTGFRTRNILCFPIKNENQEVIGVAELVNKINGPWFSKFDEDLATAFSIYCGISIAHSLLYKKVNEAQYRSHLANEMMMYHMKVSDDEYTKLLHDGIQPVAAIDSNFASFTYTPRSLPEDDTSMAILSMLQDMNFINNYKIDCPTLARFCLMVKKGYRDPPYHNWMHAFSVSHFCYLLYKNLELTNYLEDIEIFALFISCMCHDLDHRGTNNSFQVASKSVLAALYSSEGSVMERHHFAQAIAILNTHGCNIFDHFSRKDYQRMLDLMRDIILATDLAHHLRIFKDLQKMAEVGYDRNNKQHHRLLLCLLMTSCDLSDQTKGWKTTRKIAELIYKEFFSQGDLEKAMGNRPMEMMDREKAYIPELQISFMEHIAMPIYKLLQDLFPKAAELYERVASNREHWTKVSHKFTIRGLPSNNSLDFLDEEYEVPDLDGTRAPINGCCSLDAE

Rattus norvegicus [17] = assay: Antipsychotic activity in Sprague-Dawley rat assessed as inhibition of PCP-induced prepulse inhibition deficit at 50 mg/kg, po pretreated for 30 mins followed by PCP addition measured after 5 mins to 10 mins; assay type: functional, organism-based; in short: as §11
Cytochrome P450 2D6 = Cytochrome P450 2D6 (Homo sapiens, UniProt P10635); assay: as §9; assay type: ADME; details: microsomes, 20 min, 10 µM
Sequence of Cytochrome P450 2D6 (P10635 whole entry): as the sequence (P10635 whole entry) above

Cytochrome P450 2C19 [18] = target: T8, Cytochrome P450 2C19; assay: as §6; assay type: ADME; details: microsomes, 20 min, 10 µM; in short: as §2
Cytochrome P450 2C9 = Cytochrome P450 2C9 (Homo sapiens, UniProt P11712); assay: as §8; assay type: ADME; details: microsomes, 20 min, 10 µM
Sequence of Cytochrome P450 2C9 (P11712 whole entry): as the sequence (P11712 whole entry) above

Compound	inhibition at 20 min, 10 µM (CYP2C9 [2]) [%]	half-life at 1 µM [3] [min]	IC50 [4] [nM]	inhibition at 20 min, 10 µM (CYP2C19 [5]) [%]	TDI (Cytochrome P450 1A2)	inhibition at 20 min, 10 µM (CYP1A2) [%]	TDI (Cytochrome P450 3A4)	half-life at 1 µM [6] [min]	inhibition at 20 min, 10 µM (CYP2D6 [7]) [%]	inhibition at 20 min, 10 µM (CYP2C9 [8]) [%]	inhibition at 20 min, 10 µM (CYP3A4 [9]) [%]	inhibition [10] [%]	TDI (Cytochrome P450 2C19 [13])	inhibition at 0.5 h, 1 µM (PDE2A1) [%]	TDI (Cytochrome P450 2D6)	further results
Cc1nc2c(N3CCOCC3)ncnc2n1Cc1ccc(-c2cnn(C)c2)cc1	10	99	68	22	Not Active	21	Not Active	231	7	40	40	96				inhibition at 20 min, 10 µM (CYP2C19 [1]): 80%; inhibition at 20 min, 10 µM (CYP2D6 [11]): 20%
Cc1nc2c(N3CCOCC3)ncnc2n1Cc1ccc(-c2ccccc2Cl)cc1	52	17.8	38	65	Not Active	15		43.3	22	10	9	98	Not Active	29	Not Active	inhibition (Rattus norvegicus [12]): Active; inhibition (Rattus norvegicus [14]): inactive; inhibition at 20 min, 10 µM (CYP3A4 [15]): 50%; inhibition (Rattus norvegicus [16]): inactive; inhibition (Rattus norvegicus [17]): inactive
COc1ccc(-c2ccc(CNc3c(C)nc4c(N5CCOCC5)nccn34)cc2)cc1OC	41	12.8	452		Not Active	29	Not Active	18.2	24		42	92	Not Active	5	Not Active	TDI (Cytochrome P450 2C19 [18]): Not Active; TDI (Cytochrome P450 2C9): Not Active
